Screens as filed in PubChem.
NR2E3 ag-1 = agonists of human nuclear receptor NR2E3 | Q9Y5X4 | GST-NR2E3/biotin-RetCOR TR-FRET, 1536-well | inhibition of corepressor binding, % at 4.78 µM | 320,000 compounds, 0.12% hits | AID 2300;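 active = percent inhibition above the cutoff of mean plus 3 SD of all tested compounds, set per screening campaign, cut at about 20% in these data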;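 also: 0% = DMSO wells and 100% = biotin wells as full block of FRET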
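Material: NR2E3–RetCOR corepressor complex | Quantity: 1.35 nM GST-tagged NR2E3 final | Schedule: 5 h at 4 °C | Replication: Singlicate compound wells | Reagent: RetCOR corepressor, biotinylated, 7 nM | Controls: Biotin wells as high control, 0.6% DMSO wells as low control | Signal: TR-FRET, Eu(K)-anti-GST donor, streptavidin-D2 acceptor, ex 340, em 617/671 nm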
Rev-erbA mod = modulates human Rev-erb alpha binding to DNA | 370,000 compounds, 0.79% hits | AID 1259318 | activity, % at 10 µM | Rev-erbα–FITC-DNA binding, fluorescence polarization, 90 min;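 active = activity above about 14%, limit read from the data; passing the limit was not always enough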;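 also: 0% = DMSO wells with 35 nM protein and 100% = DMSO wells with 750 nM protein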
Target sequence (P20393 whole entry, looked up): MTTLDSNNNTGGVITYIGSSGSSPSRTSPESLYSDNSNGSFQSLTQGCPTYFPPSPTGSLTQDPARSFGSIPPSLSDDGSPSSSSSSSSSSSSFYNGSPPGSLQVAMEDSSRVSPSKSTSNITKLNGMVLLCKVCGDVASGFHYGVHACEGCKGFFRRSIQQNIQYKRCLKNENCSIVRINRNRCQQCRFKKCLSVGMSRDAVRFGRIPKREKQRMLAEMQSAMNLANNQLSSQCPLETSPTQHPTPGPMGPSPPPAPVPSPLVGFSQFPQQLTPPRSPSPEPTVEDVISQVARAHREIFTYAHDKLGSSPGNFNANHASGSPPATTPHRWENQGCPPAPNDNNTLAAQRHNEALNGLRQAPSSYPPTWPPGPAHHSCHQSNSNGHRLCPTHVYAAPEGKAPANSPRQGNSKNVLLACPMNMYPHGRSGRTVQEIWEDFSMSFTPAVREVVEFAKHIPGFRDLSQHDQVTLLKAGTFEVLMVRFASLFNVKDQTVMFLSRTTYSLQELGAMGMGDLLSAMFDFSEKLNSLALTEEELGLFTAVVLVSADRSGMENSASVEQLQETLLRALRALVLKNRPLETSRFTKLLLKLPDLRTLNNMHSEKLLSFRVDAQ
NR2E3 ag-2 = agonists of human NR2E3 nuclear receptor; Q9Y5X4; CHO-S Gal4-NCOR/VP16-NR2E3 two-hybrid, luciferase; inhibition of corepressor binding, % at 3.98 µM; 360,000 compounds, 0.35% hits; AID 602229;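 active = inhibition above the mean of all tested compounds plus 3 SD, cut at about 70% in these data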;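 also: 0% = DMSO with NR2E3 transfected cells and 100% = cells lacking NR2E3 construct; higher means lower luciferase signal from less NR2E3 corepressor binding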
PG9 binder = PG9 antibody binding by small molecule; AID 624416; TR-FRET gp120-PG9 antibody binding; inhibition, % at 6.7 µM; 360,000 compounds, 0.43% hits; in the data active = inhibition above about 8.5%
NR1D1 mod conf = confirmation of modulators of human Rev-erb alpha DNA binding | shares compounds with Rev-erbA mod | Rev-erb alpha FITC-DNA binding, fluorescence polarization, 90 min | activation, % at 25 µM | 3,000 compounds, 61% hits;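 active = activation at or above a set limit, or at least 3 SD above the negative control mean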;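 also: 0% = 35 nM protein with DMSO and 100% = 750 nM protein high control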
Starred values were filed as active, the others as inactive. Most compounds without a hit are left out; they make up all but 1.4% or so of the library.

What do the screens show for `O=S(=O)(c1ccccc1)c1cnn2c(C(F)(F)F)cc(-c3ccc(F)cc3)nc12`?
NR2E3 ag-1: 5; Rev-erbA mod: 24*; NR2E3 ag-2: 3; PG9 binder: -1; NR1D1 mod conf: -7

Results for CCOC(=O)N1CCC(NC(=O)c2ccccc2C(=O)O)CC1 ?
NR2E3 ag-1: -1; Rev-erbA mod: -3; NR2E3 ag-2: -8; PG9 binder: -2

How did Cc1ccccc1NC(=O)Nc1ccc2c(c1)C(=O)N(C)[C@H]1CC[C@H](CC(=O)NCC3CC3)O[C@@H]1CO2 do in these assays?
Rev-erbA mod: 30*; NR1D1 mod conf: 14*

Results for Cc1cc(C)c(S(=O)(=O)NCCc2ccncc2)c(C)c1 ?
NR2E3 ag-1: 3; Rev-erbA mod: -3; NR2E3 ag-2: 20; PG9 binder: -1

Results for O=C(CSc1nnnn1C1CCCCC1)Nc1ccccc1F ?
NR2E3 ag-1: 0; Rev-erbA mod: -3; NR2E3 ag-2: 5; PG9 binder: -2

What do the screens show for `CS(=O)(=O)c1nc(-c2ccc(Br)cc2)cs1`?
Rev-erbA mod: 6

Results for FC(F)(F)c1ccc(N2CCN(c3ncnc4c3nnn4Cc3ccccc3)CC2)nc1 ?
NR2E3 ag-1: -1; Rev-erbA mod: 21*; NR2E3 ag-2: -13; PG9 binder: 0; NR1D1 mod conf: 3

How did COc1ccccc1CNC(=O)c1c(O)c2cc(OC)c(OC)cc2[nH]c1=O do in these assays?
NR2E3 ag-1: 3; Rev-erbA mod: 28*; NR2E3 ag-2: 12; PG9 binder: 0; NR1D1 mod conf: 19*

How did CCOc1cc(C=O)c(Br)cc1OC1CCCC1 do in these assays?
NR2E3 ag-1: 15; Rev-erbA mod: 22*; NR2E3 ag-2: 12; PG9 binder: 3; NR1D1 mod conf: 12

What do the screens show for `O=C(CNC(=O)Cc1ccccc1)NCC(=O)OCc1ccc(C(=O)c2ccccc2)cc1`?
NR2E3 ag-1: 2; Rev-erbA mod: 22*; NR2E3 ag-2: -10; NR1D1 mod conf: 20*

How did COc1ccc(NC(=S)NC(=O)c2cc3ccccc3o2)c(OC)c1 do in these assays?
Rev-erbA mod: -10; NR2E3 ag-2: -19; PG9 binder: 0

Results for COc1ccccc1C(=O)NCCNc1nc2cc(C)cc(C)c2cc1C#N ?
NR2E3 ag-1: 6; Rev-erbA mod: 4; NR2E3 ag-2: 11; PG9 binder: 0

What do the screens show for `O=C(CSc1c[nH]c2ccccc12)NCC1CCCO1` (centres undefined)?
NR2E3 ag-1: 1; Rev-erbA mod: -3; NR2E3 ag-2: -30; PG9 binder: 0

What do the screens show for `CCCCNC(=O)C1c2ccccc2OCC(=O)N1Cc1ccccc1` (centres undefined)?
Rev-erbA mod: 0; NR2E3 ag-2: -2; PG9 binder: -2

How did O=C(Nc1ccc(F)cc1)c1sc2cc(C(F)(F)F)cnc2c1-c1cccs1 do in these assays?
NR2E3 ag-1: -7; Rev-erbA mod: 49*; NR2E3 ag-2: -19; PG9 binder: -13; NR1D1 mod conf: 21*

How did Cc1cc2c(s1)c1cnn(Cc3cc(F)c(F)cc3F)c(=O)c1n2C do in these assays?
Rev-erbA mod: 26*; NR1D1 mod conf: 10

What do the screens show for `COc1ccc(-n2nc3cc(C)c(NC(C)=O)cc3n2)cc1`?
NR2E3 ag-1: 0; Rev-erbA mod: 7; NR2E3 ag-2: -137; PG9 binder: 1

How did COc1cccc(C(=O)N[C@@H](Cc2cccnc2)C(=O)N2CCC[C@H]2C(=O)NCCc2ccccc2Cl)c1 do in these assays?
Rev-erbA mod: -3; PG9 binder: -1

What do the screens show for `Cc1cc2cc3c(cc2nc1SCC(=O)Nc1nc(C)c(C)s1)OCO3`?
NR2E3 ag-1: -1; Rev-erbA mod: 6; NR2E3 ag-2: -3; PG9 binder: 1

How did C/C(N)=C(/C#N)C(=O)CSc1nc2ccccc2c(=O)n1Cc1ccc(C)cc1 do in these assays?
NR2E3 ag-1: -6; Rev-erbA mod: 70*; NR2E3 ag-2: 11; PG9 binder: 1; NR1D1 mod conf: 25*

What do the screens show for `Oc1ccc(N=Nc2ccc(Br)cc2)c(O)c1`?
NR2E3 ag-1: 0; Rev-erbA mod: 8; NR2E3 ag-2: -143; PG9 binder: -2
